High-throughput results as filed in PubChem.
Jurkat tox 60K: cytotoxicity toward Jurkat cells. Jurkat E6.1 viability, ATP luminescence, 48 h. inhibition, % at 4 µM. 56,000 tested, 1.2% active;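 active = inhibition above the mean inhibition of all tested compounds plus 3 SD, cut at about 28% in these data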
HUVEC prolif 384: inhibitors of human endothelial cell proliferation; HUVEC proliferation, CellTiter-Glo luminescence, 72 h; active compounds read low; viability, % at 10 µM (by protocol); 86,000 tested, 1.1% active; AID 648;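 active = viability at or below 30%; inactive = viability above 30%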;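 also: 100% = median luminescence of DMSO-only cell control wells on each plate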
Ecoli WT expand: growth inhibitors of E. coli BW25113 wild type; OD600 absorbance; growth inhibition, % at 100 µM; 98,000 tested, 0.15% active;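 active = growth inhibition above about 50% at one test dose, limit read from the data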;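 also: growth measured after 20 h incubation at 37 °C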
Ecoli tolC: blocks growth of E. coli BW25113 tolC mutant; OD615; growth inhibition, % at 10 µM (by protocol); 65,000 tested, 2.2% active;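 active = growth inhibition at or above a cutoff equal to the mean over every tested compound plus 3 SD, cut at about 60% in these data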;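 also: growth measured after 20 h incubation at 37 °C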
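System: E. coli ΔtolC::kan strain BW25113; Buffer or medium: LB broth supplemented with 50 µg/mL kanamycin; Compound: 10 µM final, single dose; Incubation: bacterial growth with compound for 20 h at 37 °C; Signal: A615 absorbance measurement; Evaluation: growth inhibition in percent.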
H69AR growth 86K: blocks growth of human H69AR lung tumor cells. 85,000 tested, 6% active. H69AR lung tumor viability, ATP luminescence, 72 h; active compounds read low. viability, % at 10 µM;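 active = viability at or below 40%; inactive = viability above 40%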;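 also: multidrug resistant small cell line overexpressing MRP-1 efflux transporter; 100% = mean luminescence of untreated control wells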
Lung fibro prol: blocks proliferation of human lung fibroblasts. LL 47 human lung fibroblast viability, ATP luminescence; active compounds read low. viability, % at 10 µM. 85,000 tested, 1.1% active. AID 719;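 active = viability at or below 50% in the single dose screen; inactive = viability above 50%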;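 also: compound exposure lasted 72 h before the ATP readout; 100% = median luminescence of untreated cell-only wells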
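Material: human lung fibroblast line LL 47, low passage; Evaluation: viability percentage against median untreated-cell control; Buffer or medium: 15% FBS in IMEM; Incubation: 72 h compound exposure at 37 °C after overnight plating; Dosing: 0.1% DMSO in all compound wells; Measured by: CellTiter-Glo luminescence.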
An asterisk follows results filed as active; x = no result shown. Only some compounds are listed: those with a hit (about 6.4% of all), similar ones and a draw of the others.

SMILES | Jurkat tox 60K | HUVEC prolif 384 | Ecoli WT expand | Ecoli tolC | H69AR growth 86K | Lung fibro prol
CCCCN(CC)S(=O)(=O)c1ccc(C(=O)Nc2nnc(-c3ccccc3Cl)o2)cc1 | 2.1 | 3.3* | -2.0 | 100.0* | 27.2* | 74.7
Cc1cc(NC(=O)c2cnn3c(C(F)F)cc(-c4ccccc4)nc23)no1 | 2.2 | 76.5 | -5.0 | 2.5 | 24.6* | 89.6
COc1ccc(CCC(=O)Nc2ccc(-c3noc(-c4ccc(OC)c(OC)c4)n3)cc2)cc1 | 3.5 | 94.5 | 1.0 | -15.4 | 77.8 | 98.0
Cc1ccc(-c2noc(CSc3nnnn3C3CCCCC3)n2)cc1 | -1.0 | 82.2 | 2.0 | 72.6* | 85.8 | 97.2
Cc1ccc(-c2noc(CCC(=O)NCCCN3CCN(c4ccc(F)cc4)CC3)n2)cc1 | 2.0 | 75.1 | 5.0 | -18.0 | 26.7* | 58.0
CSc1nc2ccc(NS(=O)(=O)c3ccc4c(c3)OCCO4)cc2s1 | x | 102.6 | -10.0 | 100.0* | 108.1 | 103.9
CN(C)c1ccc(P(=O)(OCc2ccccc2)C(O)c2cccnc2)cc1 (stereo not drawn) | -0.2 | 100.0 | 6.0 | 1.4 | 77.4 | 104.4
CCn1cc(/C=N/NS(=O)(=O)c2ccc(OC)cc2)c(C)n1 | x | x | -1.0 | x | x | x
Cc1cnc(NC(=O)c2cc3c(s2)CCCC3)s1 | x | 75.8 | 11.0 | x | 23.9* | 83.4
CCCc1cc(C(=O)Cc2ccc(F)cc2)c(O)cc1O | x | 32.0 | 11.0 | 8.2 | 15.4* | 99.6
CCOc1cc(CNCCO)cc(Br)c1OCc1ccc(Cl)cc1Cl | x | x | 80.0* | x | x | x
COC(=O)c1cccc(NC(=O)c2cccs2)c1C | x | 99.1 | 10.0 | x | 88.5 | 96.7
CCC1(C)N(O)C(C)(C)C(c2ccc(F)cc2)=[N+]1[O-] (stereo not drawn) | x | 101.6 | x | x | 91.5 | 98.6
Fc1ccc(-c2cc3nc(-c4ccccc4)cc(N4CCN(CCN5CCOCC5)CC4)n3n2)cc1 | 10.4 | 31.8 | 9.0 | 29.3 | 25.6* | 56.7
CCN(CC)S(=O)(=O)c1ccc(-c2nnc(SCc3nnc(-c4ccc(C)cc4)o3)n2CC)cc1 | x | 94.2 | -4.0 | x | 57.4 | 101.4
CCN(CC)S(=O)(=O)c1cccc2cc(C(=O)O)c(O)cc12 | 9.1 | 81.2 | 3.0 | x | 90.8 | 90.3
CCCCC(=O)NC(Nc1nc(C2CC2)cs1)(C(=O)OCC)C(F)(F)F (stereo not drawn) | -4.2 | 95.2 | 2.0 | 24.6 | 92.9 | 94.7
COc1ccc2nc(NCCO)[nH]c2c1 | -2.3 | 97.6 | 4.0 | -10.1 | 90.8 | 100.2
COc1ccc(OCc2nc(N)nc(Nc3ccccc3OC)n2)cc1 | x | 94.9 | 6.0 | x | 2.2* | 76.9
O=C(c1cccs1)N(Cc1nc2sc3c(c2c(=O)[nH]1)CCCC3)C1CCCC1 | 26.0 | 68.3 | -9.0 | 89.5* | 86.5 | 93.9
CSCCOC(=O)C1=C(C)NC(=O)CC1c1ccccc1Cl (stereo not drawn) | -3.8 | 101.8 | 13.0 | 62.5* | 83.4 | 101.7
CCCC(C)NC(=O)c1ccc(C2SCC(=O)N2Cc2ccco2)cc1 (stereo not drawn) | x | 94.8 | 13.0 | x | 74.1 | 100.8
CCc1cc(/C(Cc2ccc3ccccc3n2)=N\O)c(O)cc1O | 11.7 | x | 17.0 | 97.5* | x | x
COc1ccc(Oc2c(-c3ccc(O)cc3O)n[nH]c2C)cc1 | -14.0 | 104.9 | 17.0 | 53.8 | 96.3 | 89.1
O=C(CCC(=O)N(Cc1ccco1)C(C(=O)NC1CCCC1)c1ccncc1)Nc1cccnc1 (stereo not drawn) | -1.8 | 92.8 | 2.0 | -9.1 | 92.4 | 103.2
SMILES | Jurkat tox 60K | HUVEC prolif 384 | Ecoli WT expand | Ecoli tolC | H69AR growth 86K | Lung fibro prol
Cc1ccc(S(=O)(=O)N2CCN(C(=O)c3cc(=O)[nH]c4ccccc34)CC2)c(C)c1 | 8.1 | 91.7 | -1.0 | 7.4 | 39.0* | 102.0
CC(=O)Oc1ccc2c(C)cc(=O)oc2c1 | x | 103.9 | 18.0 | x | 96.3 | 109.5
Nc1c(C(=O)NC2CCCCC2)c2nc3ccccc3nc2n1/N=C/c1ccco1 | -13.5 | 49.8 | x | -1.0 | 26.5* | 75.9
CCN(CC)c1ccc2c(c1)oc(=O)c1c(Cl)cc(=O)oc12 | 14.2 | 38.2 | 0.0 | 13.1 | 1.9* | 11.0*
COc1ccc2nc(NC(=O)C3CCCN(S(=O)(=O)c4c(C)noc4C)C3)sc2c1 (stereo not drawn) | 8.5 | 86.1 | -5.0 | 17.6 | 35.1* | 101.4
CCOC(=O)Cn1c(=O)c(-c2ccccc2NCc2ccccc2)nc2ccccc21 | x | 56.7 | x | x | 27.6* | 73.9
CCCCn1c(SCc2ccc(Cl)cc2)nc2c1c(=O)[nH]c(=O)n2C | -1.9 | 59.2 | -20.0 | -5.3 | 26.7* | 90.1
Cc1noc(/C=C/c2ccco2)c1S(=O)(=O)N1CCC(C(=O)N(C)Cc2ccccc2)CC1 | 0.6 | 93.9 | -12.0 | 20.0 | 71.4 | 98.3
CCn1c2ccccc2c2nc3ccccc3nc21 | 2.1 | 103.5 | 0.0 | 35.0 | 84.5 | 89.7
Cn1c(=O)c2c(SC3CCCC3)nc(CC(C)(C)C)nc2n(C)c1=O | -6.6 | x | x | -16.3 | x | x
CC(=Nc1ccc(O)cc1)c1sc2ccccc2c1O | 3.7 | 78.9 | -2.0 | 100.0* | 96.8 | 78.2
Cc1noc(C)c1CSc1ccccc1C(=O)Nc1nccs1 | -3.8 | 96.5 | -1.0 | -14.1 | 98.3 | 103.4
O=C(Nc1nc(COc2ccccc2)cs1)C1CCC1 | x | 94.1 | x | x | 96.6 | 96.0
CC(=O)Nc1cc(NC(C)=O)cc(C(=O)NC(C)(C)C)c1 | 3.3 | 99.0 | 3.0 | -14.4 | 101.7 | 96.1
Cc1cccc(NC(=O)CSc2nnc([C@@H]3CCCN3C(=O)OC(C)(C)C)o2)c1C | -8.3 | 76.3 | 13.0 | -5.3 | 1.4* | 90.9
O=C(Nc1cccc(-c2nc3ncccc3o2)c1)c1cc2ccccc2o1 | -3.4 | 48.6 | -11.0 | 10.7 | 15.6* | 108.3
O=C(N/N=C/c1cccs1)C1COc2ccccc2O1 (stereo not drawn) | x | 69.4 | -6.0 | x | 24.4* | 95.2
CN(Cc1cccs1)C(=O)COc1ccc(-c2nnco2)cc1 | 5.0 | 103.6 | 3.0 | -11.2 | 86.0 | 99.3
CCCCC(CC)CNC(=O)C1C2C=CC(C2)C1C(=O)O (stereo not drawn) | x | 87.3 | 2.0 | x | 90.2 | 105.9
Cc1nn(Cc2c(Cl)cccc2Cl)c(C)c1N | x | 95.4 | x | x | 91.2 | 102.7
CCCCNC(=O)c1ccc2c(c1)N(CC)C(=O)c1ccccc1S2(=O)=O | -4.5 | 97.0 | 6.0 | -1.7 | 77.8 | 91.1
Oc1cnc2ccccc2c1CN1CCOCC1 | 12.6 | 80.2 | 6.0 | -13.1 | 91.4 | 95.3
COC(=O)c1cc(=O)nc2sc(-c3ccc(F)cc3)nn12 | x | 78.9 | -8.0 | -14.5 | 35.6* | 93.4
Cn1ncc(C#N)c1/N=C/N(Cc1ccccc1)Cc1ccccc1 | 3.2 | 105.7 | -4.0 | 99.2* | 100.1 | 89.4
COc1cc(C2C(C(=O)c3ccc(C)o3)=C(O)C(=O)N2c2cc(C)on2)cc(Br)c1O (stereo not drawn) | -1.5 | 101.5 | -8.0 | 65.4* | 96.2 | 100.5
CCNC(=O)CCS(=O)(=O)c1ccc2ccccc2c1 | x | 91.8 | x | x | 101.2 | 109.0
Cc1csc(NC(=O)CSc2nnc(Cn3c(=O)sc4ccccc43)n2-c2ccccc2)n1 | -8.5 | 73.8 | -4.0 | 0.5 | 45.8 | 85.3
N#CC1=C(SCC(=O)c2ccc(Cl)cc2)NC2=C(C(=O)CCC2)C1c1ccco1 (stereo not drawn) | x | 51.7 | -10.0 | 9.2 | 13.2* | 54.4
C(=C\CSc1nnnn1-c1ccccc1)/CSc1nnnn1-c1ccccc1 | x | x | -21.0 | 25.2 | x | x
